Experimental findings from PMC3372638 (Journal of Molecular Biology, 2012) are described below.

In series [1] the target is T1, HsP5CDH (Homo sapiens, UniProt P30038).
T1 sequence (P30038 18-563): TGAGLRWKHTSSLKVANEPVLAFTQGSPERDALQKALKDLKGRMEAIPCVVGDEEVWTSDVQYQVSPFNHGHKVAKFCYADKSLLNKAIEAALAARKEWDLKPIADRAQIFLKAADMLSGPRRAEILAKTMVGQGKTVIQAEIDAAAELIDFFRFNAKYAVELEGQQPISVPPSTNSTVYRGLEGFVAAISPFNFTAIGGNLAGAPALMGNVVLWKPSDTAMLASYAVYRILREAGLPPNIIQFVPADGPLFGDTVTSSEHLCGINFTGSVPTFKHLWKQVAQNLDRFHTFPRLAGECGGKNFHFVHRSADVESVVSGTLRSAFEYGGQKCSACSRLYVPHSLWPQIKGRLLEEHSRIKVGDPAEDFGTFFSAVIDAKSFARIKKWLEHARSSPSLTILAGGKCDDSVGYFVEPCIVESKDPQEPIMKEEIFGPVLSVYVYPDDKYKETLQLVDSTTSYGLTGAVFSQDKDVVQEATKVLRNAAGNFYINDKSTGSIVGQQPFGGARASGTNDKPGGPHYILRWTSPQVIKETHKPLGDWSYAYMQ
Nature of the series: isothermal titration calorimetry. Format: binding. The method, boiled down: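 His-tagged human P5CDH was expressed in E. coli BL21(DE3)pLysS and purified by Ni2+-affinity then anion exchange. It was dialysed into 50 mM Tris, 50 mM NaCl, 0.5 mM THP, 0.5 mM EDTA, 5 % glycerol, pH 8.0, with NAD+ dissolved in the dialysate and pH-matched. Run at 25 °C: 20 μl NAD+ injections every 240 s, 250 rpm, 4 μl pre-injection discarded. Three titrations (30, 34, 47 μM protein) were fitted globally to a single-site model.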
(In general: Isothermal titration calorimetry measures the heat released or taken up as one component is titrated into another.)

The target in series [2] is T2, HsP5CDH (Homo sapiens, UniProt P30038, S352A).
T2 sequence (P30038 18-563 S352A): T1 sequence (P30038 18-563) with S335A
Nature of the series: isothermal titration calorimetry. Format: binding. The method, boiled down:
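Site-directed S352A mutant of His-tagged human P5CDH was expressed in E. coli BL21(DE3)pLysS and purified by Ni2+-affinity and anion exchange. It was dialysed into 50 mM Tris, 50 mM NaCl, 0.5 mM THP, 0.5 mM EDTA, 5 % glycerol, pH 8.0, with NAD+ in the dialysate and pH-matched. Titrated at 25 °C: 20 μl injections at 240-s intervals, 250 rpm, 4 μl pre-injection discarded. Fitted to a single-site binding model.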

Series [3] deals with the molecule itself. Nature of the series: AUC.
Series [4] deals with the molecule itself. Nature of the series: crystal structure.

Residue numbers refer to the chain shown, from its start.

With `NC(=O)c1ccc[n+]([C@@H]2O[C@H](COP(=O)(O)OP(=O)(O)OC[C@H]3O[C@@H](n4cnc5c(N)ncnc54)[C@H](O)[C@@H]3O)[C@@H](O)[C@H]2O)c1` [NAD^+], the results for the Kd in series [1] and in series [2] were 15 µM and 10 µM, respectively.

B1: human Δ1-pyrroline-5-carboxylate dehydrogenase (enzyme, UniProt P30038-1 18-563, looked up)
chain: T1 sequence (P30038 18-563)
With B1, the stoichiometry N – broadly, a count of units in the complex or per binding partner – in series [3] was 2.

B2: human Δ1-pyrroline-5-carboxylate dehydrogenase with Ser352 mutated to Leu (enzyme, UniProt P30038-1 18-563, looked up)
chain: T1 sequence (P30038 18-563) with S335L
Regarding B2, the binding result in series [4] is on record as “binds”.

B3: human Δ1-pyrroline-5-carboxylate dehydrogenase with Ser352 mutated to Ala (enzyme, UniProt P30038-1 18-563, looked up)
chain: T1 sequence (P30038 18-563) with S335A
With B3, in series [4], the binding result is recorded as “binds”.
